One assay concerns A-375. The assay can be described thus: Cytotoxicity against human A375 cells after 72 hrs by MTS assay. Type of assay: functional, cell-based. The note with it: A-375, 72 h. A digest of the protocol:
(§1)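 Cells (1 × 10^4/well) seeded the evening before. Compounds were taken from 10 mM DMSO stock into growth medium and tested at 2, 10, 25, 50 and 75 µM, four wells each, with DMSO-matched controls. Exposure was 72 h, then MTS reagent for 1.5-4 h at 37 °C, and formazan A490 was read against DMSO-treated cells. IC50 is the mean of four wells from one experiment, or of three experiments where stated.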

Assay [1] deals with OVCAR-3. The assay can be described thus: Cytotoxicity against human OVCAR-3 cells after 72 hrs by MTS assay. Type of assay: functional, cell-based. Particulars: OVCAR-3, 72 h.
The next assay has as its system Daoy. The assay can be described thus: Cytotoxicity against human DaOY cells after 72 hrs by MTS assay. Type of assay: functional, cell-based. A digest of the protocol: as §1
In the next assay the test system is MCF7. The assay can be described thus: Cytotoxicity against human MCF7 cells after 72 hrs by MTS assay. It is filed as functional, cell-based. Particulars: MCF7, 72 h. In short, it runs like this: as §1
The subject of another assay is SK-MEL-2. The assay can be described thus: Cytotoxicity against human SK-MEL-2 cells after 72 hrs by MTS assay. It is filed as functional, cell-based. The note with it: SK-MEL-2, 72 h. A digest of the protocol: as §1
The nature of assay [2]: Cytotoxicity against human LN229 cells after 72 hrs by MTS assay. Type of assay: functional, cell-based. The note with it: LN-229, 72 h. A digest of the protocol:
as §1

In a further assay the test system is HT-29. The assay can be described thus: Cytotoxicity against human HT-29 cells after 72 hrs by MTS assay. It is filed as functional, cell-based. Particulars: HT-29, 72 h. A digest of the protocol:
as §1

The subject of assay [3] is SK-MEL-2 (Homo sapiens). The assay can be described thus: Induction of apoptosis in human SK-MEL-2 cells assessed as necrotic cells at 7.5 uM after 16 hrs by annexin assay.
Assay [4] relates to SK-MEL-2 (Homo sapiens). Description: Induction of apoptosis in human SK-MEL-2 cells assessed as apoptotic cells at 7.5 uM after 16 hrs by annexin assay.
Assay [5] relates to OVCAR-3. The assay can be described thus: Cytotoxicity against human OVCAR-3 cells after 120 hrs by MTS assay. Particulars: OVCAR-3, 120 h.

Turning to `C=C(C)[C@@H]1CC[C@]2(C(=O)O)CC[C@]3(C)[C@H](CC[C@@H]4[C@@]5(C)CCC(NCCc6ccc(O)cc6)C(C)(C)[C@@H]5CC[C@]43C)[C@@H]12` (some centres not stated), the IC50 in the assay on A-375 was 5 µM; with OVCAR-3 [1] it was 6 µM; in the assay on Daoy it was 6 µM; with MCF7 it was 6 µM; with SK-MEL-2 it was 6 µM; in assay [2], 5 µM. Further, the IC50 with HT-29 turned out to be 4 µM.
`C=C(C)[C@@H]1CC[C@]2(C(=O)O)CC[C@]3(C)[C@H](CC[C@@H]4[C@@]5(C)CCC(NCc6ccc7c(c6)OCO7)C(C)(C)[C@@H]5CC[C@]43C)[C@@H]12` (some centres not stated): the IC50 was over 75 µM with A-375; over 75 µM in the assay with OVCAR-3 [1]; 38 µM in the assay with Daoy; over 75 µM in the assay with MCF7; 29 µM in the assay on SK-MEL-2; over 75 µM in assay [2]. In the assay on HT-29, the IC50 was over 75 µM.
Turning to `C=C(C)[C@@H]1CC[C@]2(CO)CC[C@]3(C)[C@H](CC[C@@H]4[C@@]5(C)CCC(N)C(C)(C)[C@@H]5CC[C@]43C)[C@@H]12` (some centres not stated), the IC50 in the assay on A-375 is 2 µM; in the assay on OVCAR-3 [1] it was 5 µM; in the assay on Daoy, 19 µM; in the assay on MCF7, 5 µM; in the assay on SK-MEL-2 it was 9 µM; in assay [2], under 2 µM. In addition, the 50% inhibitory concentration (IC50) with HT-29 amounted to 2 µM.
As for `C=C(C)[C@@H]1CC[C@]2(CO)CC[C@]3(C)[C@H](CC[C@@H]4[C@@]5(C)CCC(NCCO)C(C)(C)[C@@H]5CC[C@]43C)[C@@H]12` (some centres not stated), the IC50 in the assay with A-375 is 2 µM; in the assay with OVCAR-3 [1] it was 5 µM; in the assay on Daoy, 6 µM; in the assay on MCF7, 5 µM; in the assay on SK-MEL-2, under 2 µM; in assay [2], 4 µM. In the assay with HT-29, this compound came in with an IC50 of 2 µM.
On to `C=C(CO)[C@@H]1CC[C@]2(CO)CC[C@]3(C)[C@H](CC[C@@H]4[C@@]5(C)CC[C@H](NCCO)C(C)(C)[C@@H]5CC[C@]43C)[C@@H]12`, for which the IC50 in the assay on A-375 worked out at 16 µM; with OVCAR-3 [1], 39 µM; in the assay with Daoy, 29 µM; in the assay with MCF7 it was 41 µM; in the assay with SK-MEL-2, 34 µM; in assay [2] it was 37 µM. Besides, in the assay with HT-29, the 50% inhibitory concentration (IC50) came to 65 µM.
Take `C=C(CO)[C@@H]1CC[C@]2(CO)CC[C@]3(C)[C@H](CC[C@@H]4[C@@]5(C)CC[C@H](NCCc6ccc(O)c(O)c6)C(C)(C)[C@@H]5CC[C@]43C)[C@@H]12`: the IC50 was 6 µM in the assay with A-375; 18 µM in the assay with OVCAR-3 [1]; 34 µM in the assay on Daoy; 31 µM in the assay with MCF7; 24 µM in the assay with SK-MEL-2; 17 µM in [2]. Moreover, the midpoint of inhibition with HT-29, the IC50, lay at 37 µM.
For `C=C(CNCCO)[C@@H]1CC[C@]2(CO)CC[C@]3(C)[C@H](CC[C@@H]4[C@@]5(C)CCC(=O)C(C)(C)[C@@H]5CC[C@]43C)[C@@H]12`, the IC50 was found to be 10 µM with A-375; 67 µM in the assay on OVCAR-3 [1]; 47 µM in the assay with Daoy; 47 µM in the assay on MCF7; 45 µM in the assay on SK-MEL-2; 16 µM in [2]. The compound also yielded an IC50 in the assay on HT-29 of 45 µM.
On to `C=C(CNCCO)[C@@H]1CC[C@]2(CO)CC[C@]3(C)[C@H](CC[C@@H]4[C@@]5(C)CCC(N)C(C)(C)[C@@H]5CC[C@]43C)[C@@H]12` (some centres not stated), for which the IC50 in the assay with A-375 is 5 µM; in the assay with Daoy it was 5 µM; in the assay with MCF7, 2 µM; in the assay on SK-MEL-2 it was 6 µM; in assay [2], 12 µM; in the assay on HT-29 it was under 2 µM. Besides, the Activity with SK-MEL-2 (Homo sapiens) [3] is under 15%; in the assay with SK-MEL-2 (Homo sapiens) [4] it was over 60%.
Consider `C=C(CNCCO)[C@@H]1CC[C@]2(CO)CC[C@]3(C)[C@H](CC[C@@H]4[C@@]5(C)CCC(NCCc6ccc(O)cc6)C(C)(C)[C@@H]5CC[C@]43C)[C@@H]12` (some centres not stated), for which the IC50 in the assay with A-375 is 2 µM; with Daoy it was under 2 µM; in the assay on MCF7, 4 µM; in the assay with OVCAR-3 [5] it was 40 µM; in the assay on SK-MEL-2 it was 5 µM; in [2], 14 µM. This compound returned an IC50 with HT-29 of under 2 µM. In addition, the results for the Activity in the assay on SK-MEL-2 (Homo sapiens) [3] and in the assay on SK-MEL-2 (Homo sapiens) [4] were under 15% and over 60%, respectively.
Regarding `C=C(CNCCc1ccc(O)cc1)[C@@H]1CC[C@]2(CO)CC[C@]3(C)[C@H](CC[C@@H]4[C@@]5(C)CCC(N)C(C)(C)[C@@H]5CC[C@]43C)[C@@H]12` (some centres not stated), the IC50 was under 2 µM in the assay with A-375; under 2 µM in the assay on Daoy; 5 µM with MCF7; 3 µM in the assay with SK-MEL-2; under 2 µM in assay [2]; 2 µM in the assay with HT-29. The values for the Activity in the assay on SK-MEL-2 (Homo sapiens) [3] and in the assay with SK-MEL-2 (Homo sapiens) [4] were under 15% and over 60%, respectively.
With `C=C(CNCCc1ccc(O)cc1)[C@@H]1CC[C@]2(CO)CC[C@]3(C)[C@H](CC[C@@H]4[C@@]5(C)CCC(NCCO)C(C)(C)[C@@H]5CC[C@]43C)[C@@H]12` (some centres not stated), the IC50 with A-375 turned out to be 5 µM; with Daoy, 2 µM; with MCF7 it was 5 µM; in the assay on SK-MEL-2 it was 6 µM; in assay [2] it was 6 µM; in the assay on HT-29, 5 µM. In addition, the Activity in the assay on SK-MEL-2 (Homo sapiens) [3] was under 15%; in the assay with SK-MEL-2 (Homo sapiens) [4] it was over 60%.

(Values after ChEMBL document CHEMBL1221374, “Synthesis, proapoptotic screening, and structure-activity relationships of novel aza-lupane triterpenoids” (Bioorg Med Chem Lett, 2010).)
